Measured values collected from several papers.
Each line is one published result; the experiments were not run side by side.
CDK1: Cyclin-dependent kinase 1 (CDK1, Homo sapiens, UniProt P06493)
DPP4: Dipeptidyl peptidase 4 (DPP4, Homo sapiens, UniProt P27487)

O=C1NC(=NCc2cccs2)S/C1=C\c1ccc2ncccc2c1
inhibition (CDK1; enzyme activity, inhibitor, ADP detection; 100 µM): 100%

Cn1c(=O)cc(N2CCC(N)CC2)n(Cc2nc3ccc(Br)cc3c(=O)n2-c2cccc(F)c2)c1=O
inhibition (DPP4; enzyme activity, inhibitor; 20 µM): 46.8%

COc1ccc(S(=O)(=O)N(CC(=O)NO)CC(C)C)cc1
inhibition (Stromelysin-2 (Homo sapiens, UniProt P09238); enzyme activity, inhibitor; 0.5 µM): 47.4%

CN(C)c1ncnc2c1ncn2[C@@H]1O[C@H](CCl)[C@@H](NC(=O)[C@@H](CSC(c2ccccc2)c2ccccc2)NC(=O)OC(C)(C)C)[C@H]1O
inhibition (Aminopeptidase N (ANPEP, Homo sapiens, UniProt P15144); enzyme activity, inhibitor, fluorescence; 10 µM): 0%

CC(=O)c1c(C)c2cnc(Nc3ccc(N4CCNCC4)cn3)nc2n(C2CCCC2)c1=O
activity vs control (Cyclin-dependent kinase 9 (CDK9, Homo sapiens, UniProt P50750); enzyme activity, inhibitor, ADP detection; 1 µM): 106%

Cn1c(=O)cc(N2CCC(N)CC2)n(Cc2nc3ccccc3c(=O)n2-c2cccc(C(F)(F)F)c2)c1=O
inhibition (DPP4; enzyme activity, inhibitor; 20 µM): 25.6%

Cc1cc([C@@H](C)Nc2ccccc2C(=O)O)c2nc(N3CCC(F)(F)CC3)c(C#N)c(=O)n2c1
remaining binding (Mitogen-activated protein kinase 3 (MAPK3, Homo sapiens, UniProt P27361); binding, competition with immobilised ligand; 1 µM): 100%

COc1cc(-c2cncc3c2CN(C)Cc2cc(N4CCNCC4)ccc2-3)cc(OC)c1OC
remaining activity (Ephrin type-A receptor 2 (EPHA2, Homo sapiens, UniProt P29317); enzyme activity, inhibitor; 1 µM): 103%

Cc1cc2cc(Oc3ccnc(Nc4cccc(CS(=O)(=O)NCCN(C)C)c4)n3)ccc2[nH]1
inhibition (CDK1; enzyme activity, inhibitor, ADP detection; 100 µM): 100%

Cn1c(=O)cc(N2CCC(N)CC2)n(Cc2nc3ccccc3c(=O)n2-c2ccc(F)c(Cl)c2)c1=O
inhibition (DPP4; enzyme activity, inhibitor; 20 µM): 32.5%

CNc1ncc2c(/C=C/C(=O)N3CCC(OC)CC3)nn(Cc3cccc(C(F)(F)F)c3)c2n1
remaining activity (RAC-alpha serine/threonine-protein kinase (AKT1, Homo sapiens, UniProt P31749); enzyme activity, inhibitor, radiometric; 1 µM): 101%

CCO[C@@H](Cc1ccc(OCCc2ccc(OS(C)(=O)=O)cc2)cc1)C(=O)O
inhibition (CDK1; enzyme activity, inhibitor, ADP detection; 10 µM): 65.9%

C=CC(=O)N1CCC(COCC(=O)N2CCN(c3nc(-c4cnc(N)nc4C(F)F)nc(N4CCOC[C@@H]4C)n3)CC2)CC1
remaining binding (Calcium/calmodulin-dependent protein kinase kinase 2 (CAMKK2, Homo sapiens, UniProt Q96RR4); binding, competition with immobilised ligand; 1 µM): 99%
